From ChEMBL document CHEMBL3352814, “Design, synthesis and biological evaluation of biphenylamide derivatives as Hsp90 C-terminal inhibitors” (Eur J Med Chem, 2015)
Activity calls are given as the source filed them. No cut-off for these calls is given here.

Key:
[1] = Antiproliferative activity against human SKBR3 cells after 72 hrs by MTS/PMS assay; format: functional, cell-based; conditions: SK-BR-3, 72 h
Summary of the method: (§1)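 Cells kept in 1:1 Advanced DMEM/F12 with non-essential amino acids, 2 mM L-glutamine, penicillin/streptomycin and 10% FBS at 37 °C, 5% CO2. Seeded 2000 cells/well, attached overnight, then given compound at varying concentrations in DMSO (1% final) for 72 h. Viable cells read by MTS/PMS. Normalised to 1% DMSO wells as 100% proliferation. IC50 from separate experiments run in triplicate.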

[2] = tested on: MCF7; assay: Antiproliferative activity against human MCF7 cells after 72 hrs by MTS/PMS assay; format: functional, cell-based; conditions: MCF7, 72 h; summary of the method: as §1
[3] = biological target: T1, Heat shock protein HSP90 (Homo sapiens) (UniProt P07900+P08238); assay: Inhibition of HSP90 in human MCF7 cells assessed as induction of Her2 protein degradation at 0.5 times antiproliferative IC50 level after 24 hrs by Western blotting method; format: cell-based
Summary of the method: (§2)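 MCF-7 cells, grown as for proliferation, treated 24 h with compound in DMSO (1% final). Geldanamycin 0.5 μM and DMSO served as controls. Lysis in cold RIPA with 1 mM PMSF, 2 mM orthovanadate and protease inhibitors, 1 h on ice, then cleared at 14000g, 10 min, 4 °C. BCA protein assay; 20 μg protein run reducing, blotted to nitrocellulose, probed with client antibodies, HRP chemiluminescence. High and low doses were 5-fold and 0.5-fold the antiproliferative value.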

[4] = biological target: T1, Heat shock protein HSP90 (Homo sapiens); assay: Inhibition of HSP90 in human MCF7 cells assessed as induction of Raf protein degradation at 0.5 times antiproliferative IC50 level after 24 hrs by Western blotting method; format: cell-based; summary of the method: as §2
[5] = biological target: T1, Heat shock protein HSP90 (Homo sapiens); assay: Inhibition of HSP90 in human MCF7 cells assessed as induction of Akt protein degradation at 0.5 times antiproliferative IC50 level after 24 hrs by Western blotting method; format: cell-based; summary of the method: as §2
[6] = biological target: T1, Heat shock protein HSP90 (Homo sapiens); assay: Inhibition of HSP90 in human MCF7 cells assessed as induction of Her2 protein degradation at 0.1 to 5 uM after 24 hrs by Western blotting method; format: cell-based; summary of the method: as §2
[7] = biological target: T1, Heat shock protein HSP90 (Homo sapiens); assay: Inhibition of HSP90 in human MCF7 cells assessed as induction of Raf protein degradation at 0.1 to 5 uM after 24 hrs by Western blotting method; format: cell-based; summary of the method: as §2
[8] = biological target: T1, Heat shock protein HSP90 (Homo sapiens); assay: Inhibition of HSP90 in human MCF7 cells assessed as induction of Akt protein degradation at 0.1 to 5 uM after 24 hrs by Western blotting method; format: cell-based; summary of the method: as §2
[9] = biological target: T1, Heat shock protein HSP90 (Homo sapiens); assay: Inhibition of HSP90 in human MCF7 cells assessed as induction of Her2 protein degradation at 0.5 to 5 times antiproliferative IC50 level after 24 hrs by Western blotting method; format: cell-based; summary of the method: as §2
[10] = biological target: T1, Heat shock protein HSP90 (Homo sapiens); assay: Inhibition of HSP90 in human MCF7 cells assessed as induction of Raf protein degradation at 0.5 to 5 times antiproliferative IC50 level after 24 hrs by Western blotting method; format: cell-based; summary of the method: as §2
[11] = biological target: T1, Heat shock protein HSP90 (Homo sapiens); assay: Inhibition of HSP90 in human MCF7 cells assessed as induction of Akt protein degradation at 0.5 to 5 times antiproliferative IC50 level after 24 hrs by Western blotting method; format: cell-based; summary of the method: as §2

Structure (SMILES)	IC50 [2] [nM]	inhibition [3]	inhibition [4]	inhibition [5]	inhibition [6]	inhibition [7]	inhibition [8]	inhibition [9]	inhibition [10]	inhibition [11]	IC50 [1] [nM]
COc1ccc(C(=O)Nc2ccc(-c3ccc(OC4CCN(C)CC4)cc3)cc2)cc1-c1ccccc1	840	Active	Active	Active							510
COc1ccc(C(=O)Nc2ccc(-c3ccc(OC4CCN(C)CC4)cc3)cc2)cc1-c1ccc(OC(C)=O)cc1	640	Active	Active	Active	Dose-dependent effect	Dose-dependent effect	Dose-dependent effect				140
COc1ccc(C(=O)Nc2ccc(-c3ccc(OC4CCN(C)CC4)cc3)cc2)cc1	650							Active	Active	Active	490
CC(C)=CCc1cc(C(=O)Nc2cccc(-c3cccc(OC4CCN(C)CC4)c3)c2)ccc1O	1170	Active	Active	Active							2790
COc1cccc(-c2cc(C(=O)Nc3cccc(-c4cccc(OC5CCN(C)CC5)c4)c3)ccc2OC)c1	2000	Active	Active	Active							1620
COc1cccc(-c2cc(C(=O)Nc3ccc(-c4ccc(OC5CCN(C)CC5)cc4)cc3)ccc2OC)c1	710	Active	Active	Active							470
CN1CCC(Oc2ccc(-c3ccc(NC(=O)c4cc5ccccc5[nH]4)cc3)cc2)CC1	580							Active	Active	Active	640
CC(C)=CCc1cc(C(=O)Nc2ccc(-c3ccc(OC4CCN(C)CC4)cc3)cc2)ccc1O	1850	Active	Active	Active							2270

The remaining compounds from weak to strong by IC50 [2], led by results:

IC50 [2] [nM]	inhibition [3]	inhibition [4]	inhibition [5]	inhibition [6]	inhibition [7]	inhibition [8]	inhibition [9]	inhibition [10]	inhibition [11]	Structure (SMILES)	IC50 [1] [nM]
580							Active	Active	Active	CN1CCC(Oc2ccc(-c3ccc(NC(=O)c4ccc5ccccc5c4)cc3)cc2)CC1	220
580							inactive	inactive	inactive	CN1CCC(Oc2ccc(-c3ccc(NC(=O)c4ccc(I)cc4)cc3)cc2)CC1	310
520							inactive	inactive	inactive	CN1CCC(Oc2ccc(-c3ccc(NC(=O)c4ccc(Cl)cc4)cc3)cc2)CC1	570
320	Active	Active	Active							COc1ccc(C(=O)Nc2ccc(-c3ccc(OC4CCN(C)CC4)cc3)cc2)cc1-c1cccc(Cl)c1	330
